# Test results as given in ChEMBL document CHEMBL1828568, “Novel imaging agents for β-amyloid plaque based on the N-benzoylindole core” (Bioorg Med Chem Lett, 2011).
# Test: Displacement of [125I]TZDM from amyloid beta (1 to 40) aggregates after 2 hrs by gamma counting
# How it was run: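 Competition binding against [125I]TZDM as radiolabeled standard, using Aβ1–40 aggregates; run in triplicate, results as mean ± SD.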
row,Ki [µM],SMILES
1,0.0327,O=C(/C=C/c1ccccc1)n1ccc2cc(F)ccc21
2,0.0159,O=C(/C=C/c1ccccc1)n1ccc2ccccc21
